Data on 1 molecule can be found in paper PMC8343189 (Acta Pharmaceutica Sinica. B, 2020).

Data set [1] addresses T1, ANO1 (Homo sapiens, UniProt Q5XXA6, DEL476-501).
T1 sequence (Q5XXA6 with tags, fused parts or gaps isoform Q5XXA6-5 DEL539-564): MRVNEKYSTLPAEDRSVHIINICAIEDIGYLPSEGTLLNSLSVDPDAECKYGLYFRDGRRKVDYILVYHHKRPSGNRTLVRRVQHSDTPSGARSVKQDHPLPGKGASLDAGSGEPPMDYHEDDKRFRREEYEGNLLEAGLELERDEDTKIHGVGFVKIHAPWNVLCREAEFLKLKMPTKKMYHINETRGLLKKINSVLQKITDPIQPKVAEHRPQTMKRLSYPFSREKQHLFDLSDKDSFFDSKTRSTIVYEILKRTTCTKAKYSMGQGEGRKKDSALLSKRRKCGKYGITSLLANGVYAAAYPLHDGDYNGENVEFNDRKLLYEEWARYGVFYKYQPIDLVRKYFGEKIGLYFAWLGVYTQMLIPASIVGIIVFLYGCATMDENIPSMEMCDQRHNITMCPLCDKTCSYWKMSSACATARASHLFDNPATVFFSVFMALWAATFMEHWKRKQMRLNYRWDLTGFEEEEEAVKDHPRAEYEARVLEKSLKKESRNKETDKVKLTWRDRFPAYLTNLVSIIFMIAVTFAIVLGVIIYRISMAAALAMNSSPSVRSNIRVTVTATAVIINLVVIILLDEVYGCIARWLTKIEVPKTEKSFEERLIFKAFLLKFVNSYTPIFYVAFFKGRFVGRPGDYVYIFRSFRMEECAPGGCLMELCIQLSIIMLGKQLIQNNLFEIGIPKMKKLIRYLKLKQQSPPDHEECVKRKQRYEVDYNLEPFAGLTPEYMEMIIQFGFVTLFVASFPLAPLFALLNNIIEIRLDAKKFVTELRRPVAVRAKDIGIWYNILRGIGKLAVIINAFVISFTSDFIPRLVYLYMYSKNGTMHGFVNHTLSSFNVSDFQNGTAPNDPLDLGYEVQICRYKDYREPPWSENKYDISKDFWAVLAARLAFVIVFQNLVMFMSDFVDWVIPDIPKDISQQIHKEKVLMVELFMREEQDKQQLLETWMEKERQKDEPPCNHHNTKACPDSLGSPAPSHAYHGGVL
Nature of the data set: ANO1 whole-cell patch clamp in ANO1-overexpressing FRT cells. As to conditions: 30 μmol/L, ANO1 activated by 1 μmol/L intracellular Ca^2+. It is filed as cell-based.

In data set [2] the target is T1, ANO1. Nature of the data set: YFP fluorescence quenching assay in ANO1-overexpressing FRT cell line. It is filed as cell-based.
Data set [3] concerns intracellular Ca^2+ concentration. Put plainly: Intracellular Ca^2+ fluorescence. It is filed as cell-based. The note with it: 30 μmol/L compound, 200 μmol/L ATP, Cal520, control 2.3 folds.
The next data set concerns the target T2, ANO2 (Homo sapiens, UniProt Q9NQ90).
T2 sequence (Q9NQ90 1-998): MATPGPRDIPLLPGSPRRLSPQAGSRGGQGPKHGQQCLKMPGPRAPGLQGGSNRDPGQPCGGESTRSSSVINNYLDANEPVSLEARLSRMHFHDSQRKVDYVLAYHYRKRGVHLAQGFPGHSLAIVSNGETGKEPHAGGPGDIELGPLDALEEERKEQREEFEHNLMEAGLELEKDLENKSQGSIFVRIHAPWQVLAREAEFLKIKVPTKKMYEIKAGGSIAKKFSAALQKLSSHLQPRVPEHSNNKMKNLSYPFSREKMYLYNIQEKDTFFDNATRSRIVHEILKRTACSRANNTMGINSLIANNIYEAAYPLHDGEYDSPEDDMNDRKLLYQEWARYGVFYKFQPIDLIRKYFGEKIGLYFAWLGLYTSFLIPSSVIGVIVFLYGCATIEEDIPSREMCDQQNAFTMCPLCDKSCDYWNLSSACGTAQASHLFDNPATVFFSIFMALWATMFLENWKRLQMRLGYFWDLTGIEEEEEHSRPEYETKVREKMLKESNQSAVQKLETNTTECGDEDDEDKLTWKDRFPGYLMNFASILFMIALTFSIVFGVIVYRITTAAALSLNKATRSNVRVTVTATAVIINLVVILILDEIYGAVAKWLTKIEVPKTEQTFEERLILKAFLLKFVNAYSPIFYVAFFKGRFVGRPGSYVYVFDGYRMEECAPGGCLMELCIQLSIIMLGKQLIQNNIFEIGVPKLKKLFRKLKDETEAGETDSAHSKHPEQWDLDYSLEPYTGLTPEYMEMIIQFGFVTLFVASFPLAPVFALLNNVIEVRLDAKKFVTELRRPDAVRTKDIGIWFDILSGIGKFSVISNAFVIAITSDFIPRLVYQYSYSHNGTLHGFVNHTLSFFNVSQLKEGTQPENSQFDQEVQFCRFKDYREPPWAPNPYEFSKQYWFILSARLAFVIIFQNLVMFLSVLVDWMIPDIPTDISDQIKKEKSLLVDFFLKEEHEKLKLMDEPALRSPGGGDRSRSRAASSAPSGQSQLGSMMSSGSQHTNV
Nature of the data set: ANO2 whole-cell patch clamp in HEK293 cells transiently expressing ANO2. It is filed as cell-based. As to conditions: 30 μmol/L. In a few lines:
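HEK293 cells transiently transfected with the ANO2 gene; whole-cell patch clamp at room temperature, pipette solution at pCa2+ 6.0. Cells held at −40 mV, stepped from […] in +20 mV increments for 500 ms, then repolarized to −80 mV for 250 ms, every 15 s. Currents recorded before and after 30 μmol/L test compound; an ANO1-selective inhibitor and a pan-inhibitor served as controls.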

Data set [4] can be described thus: Stability under different pH conditions. It is filed as physicochemical. The note with it: 37 °C, 100 μmol/L, mean ± SD, n = 3. The method, boiled down:
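Test compound diluted to 100 μmol/L in phosphate buffers at pH 1.0, 4.0, 6.8, 7.4 and 9.0 and held in a 37 °C water bath. HPLC−UV peak area measured at 0, 2 and 5 h; residual expressed relative to the 0 h peak area.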

Another data set in a line: MDCK cells permeability. It is filed as in vitro ADME, canine. As to conditions: dog, MDCK. The method, boiled down: (§1)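 Transwell with a resistance-stable MDCK monolayer; compound added to the upper chamber, HBSS in the lower chamber. Incubated 120 min at 37 °C, 5% CO2. Lower-chamber concentration measured by LC−MS. Papp derived from amount transported per time, membrane area and initial upper-chamber concentration. Mean ± SD, n = 3.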

The next data set relates to MDCK cells. Nature of the data set: MDCK cells permeability. It is filed as in vitro ADME, canine. As to conditions: oral bioavailability prediction from MDCK permeability. The method, boiled down: as §1
In the next data set the test system is CHO cells. Put plainly: SRB proliferative cytotoxicity in CHO cells. It is filed as cell-based, Chinese Hamster. The note with it: 1 and 3 μmol/L, 72 h. In a few lines: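 CHO cells in DMEM with 10% FBS, seeded overnight, then exposed to test compound or DMSO vehicle for 72 h. Cells fixed with 10% TCA for 1 h at 4 °C and stained with 0.4% SRB in 1% acetic acid for 15 min in the dark. Washed with acetic acid, dye dissolved in 10 mmol/L Tris-base, absorbance read at 540 nm. n = 3, mean ± SEM, t-test vs DMSO control.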

For a further data set, the system named is C57BL/6 male mice. Put plainly: Acute toxicity in mice, i.g. It is filed as in vivo. The method, boiled down: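 Male C57BL/6 mice, 6–8 weeks, 18–22 g, 7 per group, received a single intragastric dose of 1000 mg/kg. Vehicle was 5% DMSO + 10% […] + 85% saline (v/v), adjusted to pH 8.0 with NaOH. Survival was monitored daily for 3 days.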
The subject of data set [5] is SD rats. Put plainly: Formalin test on rat. It is filed as in vivo. In a few lines: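 30 min later, 50 μL 5% formalin injected into the left paw; controls received saline. Foot lifts counted over phase 1 (0–10 min) and phase 2 (10–60 min). Mean ± SD; ANOVA vs vehicle.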
The subject of data set [6] is SD rats. Put plainly: Chronic constriction injury model. The note with it: 40 mg/kg i.g., rat CCI, Electronic Von Frey, vehicle 11.5. It is filed as in vivo.

On to `O=C(O)c1c(-c2ccc(Cl)cc2)csc1NC(=O)c1cccc2ccccc12` [Compound 42, 2-(1-Naphthamido)-4-(4-chlorophenyl) thiophene-3-carboxylic acid], for which, on ANO1 [1], the CaCC current entry is given as “significantly suppressed the CaCC current”. Further, the IC50 against ANO1 [2] was determined as 790 nM. The “maximum relative fluorescence units (RFU) vs initial value (Ca^2+ influx)” value in data set [3] worked out at 1.9 folds. Further, the “effect on ANO2 induced CaCC current” value at ANO2 (HEK293 cells expressing ANO2) was “little effect”. Besides, the ANO1/ANO2 selectivity entry at ANO2 (compared with Ani9 and CaCCinh-A01) is on record as “slightly weaker than that of Ani9 but much higher than that of CaCCinh-A01”. Also, the “5 h residual compound under different pH (%) pH 1.0” value in data set [4] (pH 1.0, 5 h) is given as 99.0 ± 4.6%. Besides, the “5 h residual compound under different pH (%) pH 4.0” value in data set [4] (pH 4.0, 5 h) is 99.4 ± 4.4%. The “5 h residual compound under different pH (%) pH 6.8” value in data set [4] (pH 6.8, 5 h) is listed as 99.2 ± 4.9%. For the same molecule, in data set [4] (pH 7.4, 5 h), the “5 h residual compound under different pH (%) pH 7.4” value is 99.4 ± 3.5%. Further, the “5 h residual compound under different pH (%) pH 9.0” value in data set [4] (pH 9.0, 5 h) was found to be 99.5 ± 0.9%. In “MDCK cells permeability”, this molecule came in with a Papp at 120 min of 13.8 ×10⁻⁶ cm/s. Further, in the data set with MDCK cells, the “F prediction (%)” value was more than 70%. For the same molecule, the “effect on CHO cell proliferation” value in the data set on CHO cells is reported as “weak effect”. For the same molecule, the “survival and acute toxic response” value with C57BL/6 male mice (1000 mg/kg i.g., 72 h, C57BL/6 male mice) is “All mice survived and no intense acute toxic response”. In the data set on C57BL/6 male mice (i.g. administration, mice), this molecule registered a safe dose not above 1000 mg/kg. Also, the “analgesic effect in phase 2 compared with vehicle” value with SD rats [5] (80 mg/kg i.g., phase 2) was “significant analgesic effect”. For the same molecule, the “number of foot lifts, phase 2” value in the data set with SD rats [5] (80 mg/kg i.g., phase 2, vehicle 121 foot lifts) was determined as 70 foot lifts. Besides, the “effect on number of foot lifts, phase 1” value in the data set with SD rats [5] (i.g., compared with the vehicle group, phase 1) is “not phase 1”. Also, in the data set on SD rats [6], the “PTI, pain threshold rate change (%) of 1 h compared to 0 h” value is 45.2%.
